The record followed here is ChEMBL document CHEMBL1125559, “Analogues of platelet activating factor. 7. Bis-aryl amide and bis-aryl urea receptor antagonists of PAF” (J Med Chem, 1992).

The subject of data set [1] is Mus musculus. Kind of data set: Compound was evaluated for PAF-induced lethality in mouse (intraperitoneally at a dose of 1.0 mg/kg in saline 0.5 hr before lethal intravenous PAF challenge 75-150 mg/kg). Format: ADME, organism-based. The arrangement: dose 1 mg/kg, route intraperitoneal. As to conditions: in vivo; call rule not given here. Summed up:
(§1)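 Female Swiss-Webster mice (20-25 g) received test compound ip in saline (10 mL/Kg); controls got saline alone. The PAF dose was chosen daily from small pilot groups. Survival was scored at 1.5 h and recorded as dead/total.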

Data set [2] relates to Mus musculus. Briefly: Compound was evaluated for PAF-induced lethality in mouse (intraperitoneally at a dose of 1.0 mg/kg in saline 0.5 hr before lethal intravenous PAF challenge 75-150 mg/kg); 14/24. The class given is ADME, organism-based. Also noted: dose 1 mg/kg. As to conditions: in vivo. An outline of the steps: as §1
Data set [3] is filed under the species Oryctolagus cuniculus. Briefly: Concentration required to inhibit PAF (5*10e-8 M) induced platelet aggregation in rabbit platelet rich plasma(PRP) by 50%. Format: functional, organism-based. An outline of the steps: (§2)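 Rabbit PRP came from blood spun at 800 rpm for 15 min at room temperature, with platelet counts of 350 000–550 000/µL. PRP was equilibrated 1–2 min at 37 °C in an aggregometer. It was preincubated 5 min with test compound (final 10^-8 to 10^-5 M; methanol stock diluted in saline) or saline, then challenged with L-C16-PAF. IC50 was taken from concentration–response curves of aggregation magnitude and averaged over separate determinations.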

Data set [4] is filed under the species Oryctolagus cuniculus. Kind of data set: Concentration required to inhibit PAF (1*10e-7 M) induced platelet aggregation in rabbit platelet rich plasma(PRP) by 50%. Format: functional, organism-based. An outline of the steps:
as §2

The test system of data set [5] is Mus musculus. Briefly: Compound was evaluated for PAF-induced lethality in mouse (intraperitoneally at a dose of 1.0 mg/kg in saline 0.5 hr before lethal intravenous PAF challenge 75-150 mg/kg); 12/12. Format: ADME, organism-based. Also noted: dose 1 mg/kg. The following applies: in vivo. Summed up: as §1
The test system of data set [6] is Mus musculus. Briefly: Compound was evaluated for PAF-induced lethality in mouse (intraperitoneally at a dose of 1.0 mg/kg in saline 0.5 hr before lethal intravenous PAF challenge 75-150 mg/kg); 9/23. The class given is ADME, organism-based. Also noted: dose 1 mg/kg, route intravenous. As to conditions: in vivo. Summed up: as §1
For data set [7], the species on record is Oryctolagus cuniculus. Kind of data set: Concentration required to inhibit PAF (5*10e-8 M) induced platelet aggregation in rabbit platelet rich plasma(PRP) by 50% at 10 uM. Format: functional.
The species entered for data set [8] is Oryctolagus cuniculus. Briefly: Concentration required to inhibit PAF (5*10e-8 M) induced platelet aggregation in rabbit platelet rich plasma(PRP) by 50% at 10 uM; NI= No inhibition. The class given is functional, organism-based.
Data set [9] has as its system Mus musculus. Kind of data set: Compound was evaluated number of mouse dead out of total (intraperitoneally at a dose of 1.0 mg/kg in saline 0.5 hr before lethal intravenous PAF challenge 75-150 mg/kg); 6/12. The class given is ADME, organism-based. Also noted: dose 1 mg/kg, route intravenous. As to conditions: in vivo. An outline of the steps:
as §1

The test system of data set [10] is Mus musculus. Kind of data set: Compound was evaluated for PAF-induced lethality in mouse (intraperitoneally at a dose of 1.0 mg/kg in saline 0.5 hr before lethal intravenous PAF challenge 75-150 mg/kg); 11/14. Format: ADME, organism-based. The arrangement: dose 1 mg/kg. The following applies: in vivo. An outline of the steps: as §1
The test system of data set [11] is Mus musculus. Kind of data set: Compound was evaluated for PAF-induced lethality in mouse (intraperitoneally at a dose of 1.0 mg/kg in saline 0.5 hr before lethal intravenous PAF challenge 75-150 mg/kg); 5/12. Also noted: dose 1 mg/kg, route intravenous. As to conditions: in vivo. Format: ADME, organism-based. An outline of the steps:
as §1

In data set [12] the test system is Mus musculus. Kind of data set: Compound was evaluated for PAF-induced lethality in mouse (intraperitoneally at a dose of 1.0 mg/kg in saline 0.5 hr before lethal intravenous PAF challenge 75-150 mg/kg); 10/17. Format: ADME, organism-based. The arrangement: dose 1 mg/kg. The following applies: in vivo. Summed up:
as §1

In data set [13] the test system is Mus musculus. Briefly: Compound was evaluated for PAF-induced lethality in mouse (intraperitoneally at a dose of 1.0 mg/kg in saline 0.5 hr before lethal intravenous PAF challenge 75-150 mg/kg); 9/24. The class given is ADME, organism-based. Also noted: dose 1 mg/kg. The following applies: in vivo. An outline of the steps: as §1
Data set [14] has as its system Mus musculus. Briefly: Compound was evaluated for PAF-induced lethality in mouse (intraperitoneally at a dose of 1.0 mg/kg in saline 0.5 hr before lethal intravenous PAF challenge 75-150 mg/kg); 11/13. Also noted: dose 1 mg/kg. Format: ADME, organism-based. As to conditions: in vivo. Summed up:
as §1

Turning to `CCCCCCCCCCCCCCOc1ccc(CCCN(C(C)=O)c2cccc(C[n+]3csc(C)c3)c2)cc1.[Br-]`, the Lethality in [1] turned out to be 58%. This compound displayed a Dead/total in data set [2] of 14. Moreover, the IC50 in data set [3] amounted to 3100 nM.

`CCCCCCCCCCCCCCOc1ccc(CN(C(C)=O)c2cccc(C[n+]3csc(C)c3)c2)cc1C(C)(C)C` displayed an IC50 in [4] of 350 nM. This counts as sub-micromolar.

For `CCCCCCCCCCCCCCOc1cccc(CC(=O)Nc2cccc(C[n+]3csc(C)c3)c2)c1.[Br-]`, the Lethality in data set [1] is on record as 100%. The same compound gave a Dead/total in [5] of 12. In [3], inhibition was half-maximal at 550 nM (IC50).

In [3], `CCCCCCCCCCCCCCOc1ccc(NC(=O)c2cccc(C[n+]3csc(C)c3)c2)cc1` came in with an IC50 of 2700 nM.

Consider `CCCCCCCCCCCCCCOc1ccc(C)cc1CN(C(C)=O)c1cccc(C[n+]2csc(C)c2)c1.[Br-]`, for which, in [1], the Lethality stood at 39%. In data set [6], the Dead/total was found to be 9. In [3], this compound registered an IC50 of 1500 nM.

`CCCCCCCCCCCCCCOc1c(OC)cc(CN(C(C)=O)c2cccc(C[n+]3csc(C)c3)c2)cc1OC`: half-maximal inhibition in [3] (IC50) was put at 570 nM.

The compound `CCCCCCCCCCCCCCOc1cccc(CC(=O)Nc2ccccc2C[n+]2csc(C)c2)c1.[Br-]` had an Inhibition in data set [7] of 23%.

Consider `CCCCCCCCCCCCCCOc1ccc(CN(C(C)=O)c2ccc(C[n+]3csc(C)c3)cc2)cc1`, for which, in data set [3], half-maximal inhibition (IC50) required 2100 nM. That is a single-digit micromolar value.

The compound `CCCCCCCCCCCCCCOc1ccc(CNC(=O)c2cccc(C[n+]3csc(C)c3)c2)cc1` registered an IC50 in data set [3] of 400 nM.

As for `CCCCCCCCCCCCCCOc1ccc(CC(=O)Nc2ccccc2C[n+]2csc(C)c2)cc1.[Br-]`, the IC50 result in data set [8] is “Not Active”.

As to `CCCCCCCCCCCCCCOc1c(C)cc(CNC(=O)c2cccc(C[n+]3csc(C)c3)c2)cc1C`, in [3], the IC50 came out at 3100 nM.

On to `CCCCCCCCCCCCOc1ccc(CC(=O)Nc2cccc(C[n+]3csc(C)c3)c2)cc1.[Br-]`, for which, in [1], the Lethality is listed as 55%. In addition, in data set [9], the Dead/total is recorded as 6. Besides, 2900 nM corresponded to half-maximal inhibition in data set [3] (IC50).

In turn, `CCCCCOc1c(OC)cc(CN(C(C)=O)c2cccc(C[n+]3csc(C)c3)c2)cc1OC` came in with an IC50 in [3] of 2300 nM. This lies in the single-digit micromolar range.

As for `CCCCCCCCCCCCCCOc1ccc(CN(C(=O)CCC)c2cccc(C[n+]3csc(C)c3)c2)cc1.[Br-]`, the Lethality in data set [1] turned out to be 79%. Also, the Dead/total in data set [10] came out at 11. In data set [3], this compound displayed a half-maximal inhibitory concentration (IC50) of 260 nM.

`CCCCCCCCCCCCCCOc1ccc(CNC(=O)c2cccc(C[n+]3csc(C)c3)c2)cc1C(C)(C)C` had an IC50 in data set [3] of 3500 nM.

With `CCCCCCCCCCCCCCOc1ccc(CCC(=O)Nc2cccc(C[n+]3csc(C)c3)c2)cc1.[Br-]`, in data set [1], the Lethality worked out at 50%. This compound gave a Dead/total in data set [11] of 5. In data set [3], this compound registered an IC50 of 7300 nM.

`CCCCCCCCCCCCCCOc1ccc(CN(C(C)=O)c2cccc(C[n+]3csc(C)c3)c2)cc1Cl.[Br-]`: the Lethality in data set [1] came to 59%. The same compound had a Dead/total in data set [12] of 10. The compound further gave a half-inhibitory concentration (IC50) in [3] of 130 nM.

Take `CCCCCCCCCCCCCCOc1ccc(CN(C(C)=O)c2cccc(C[n+]3csc(C)c3)c2)cc1.[Br-]`: the Lethality in data set [1] came to 38%. The compound further returned a Dead/total in [13] of 9. Further, the IC50 in data set [3] was 260 nM.

With `CCCCCCCCCCCCCCOc1ccc(NC(=O)Nc2cccc(C[n+]3csc(C)c3)c2)cc1`, it took 1500 nM to reach half-maximal inhibition in data set [3] (IC50).

Compound `CCCCCCCCCCCCCCOc1ccc(C(=O)Nc2cccc(C[n+]3csc(C)c3)c2)cc1` displayed an IC50 in [3] of 5900 nM.

In [1], `CCCCCCCCCCCCCCOc1c(CN(C(C)=O)c2cccc(C[n+]3csc(C)c3)c2)cccc1OC.[Br-]` yielded a Lethality of 85%. In addition, the Dead/total in [14] came out at 11. In [3], this compound came in with an IC50 of 2500 nM.

Compound `CCCCCCCCCCCCCCCCOc1ccc(OCC(=O)Nc2ccccc2C[n+]2csc(C)c2)cc1` had an IC50 in data set [3] of 11200 nM.
